Assay [1] addresses Human immunodeficiency virus type 1 reverse transcriptase (Human immunodeficiency virus 1, UniProt Q72547). Kind of assay: Inhibitory activity against HIV-1 Reverse transcriptase wild-type (RT wt). An outline of the steps:
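Recombinant HIV-1 RT (wild-type, M184V or M184I) was expressed in E. coli JM109 with 1 mM IPTG for 5 h, then purified on Q and SP columns to >90% purity. Assay used MS2 RNA/22A DNA primer in 50 mM Tris-HCl pH 7.8, 6 mM MgCl2, 150 mM KCl and 0.01% Triton X-100. Synthesis was distributive, with [3H]dATP as the only nucleotide, at 37 °C. Timed aliquots were spotted on DE81 and counted by scintillation. Ki came from the abscissa intercept of the Lineweaver–Burk replot. Ratio was Ki over dATP Km.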

For assay [2], the target named is Human immunodeficiency virus type 1 reverse transcriptase (Human immunodeficiency virus 1, UniProt Q72547, M184I). Kind of assay: Inhibitory activity against HIV-1 reverse transcriptase (RT M184I). An outline of the steps:
(§1)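 Recombinant HIV-1 RT M184V or M184I was expressed in E. coli JM109 (1 mM IPTG, 5 h), purified over Q and SP columns to >90%. The template-primer was MS2 RNA/22A DNA in 50 mM Tris-HCl pH 7.8, 6 mM MgCl2, 150 mM KCl, 0.01% Triton X-100, with [3H]dATP as the sole nucleotide (distributive mode). Reactions were enzyme-started at 37 °C and sampled 4–5 times onto DE81 filters. Ki came from the abscissa intercept of the Lineweaver–Burk replot.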

Assay [3] deals with Human immunodeficiency virus type 1 reverse transcriptase (Human immunodeficiency virus 1, UniProt Q72547, M184V). Briefly: Inhibitory activity against HIV-1 reverse transcriptase (RT M184V). The essentials: as §1

The term Ki denotes a dissociation constant, usually derived from enzyme kinetics or from competition with a known ligand. Higher therefore signals weaker binding.

For the compound `Nc1ncnc2c1ncn2/C=C1/CC1COP(=O)(O)OP(=O)(O)OP(=O)(O)O` (stereo not given), the Ki in assay [1] was determined as 320 nM. For `Nc1ncnc2c1ncn2/C=C1\CC1COP(=O)(O)OP(=O)(O)OP(=O)(O)O` (stereo not given), the Ki in assay [1] is 10000 nM. Take `Nc1ncnc2c1ncn2[C@H]1CC[C@@H](COP(=O)(O)OP(=O)(O)OP(=O)(O)O)O1` [DDA-TRIPHOSPHATE]: the results for the Ki in assay [1], in assay [2] and in assay [3] were 510 nM, 1200 nM and 500 nM, respectively.
